Laboratory results from PMC2909360 (Molecular microbiology, 2010).
Where two headings read alike, the source gives them in different places.

T1: purified human cathepsin H (Homo sapiens, UniProt P09668)
T1 sequence (P09668 98-335): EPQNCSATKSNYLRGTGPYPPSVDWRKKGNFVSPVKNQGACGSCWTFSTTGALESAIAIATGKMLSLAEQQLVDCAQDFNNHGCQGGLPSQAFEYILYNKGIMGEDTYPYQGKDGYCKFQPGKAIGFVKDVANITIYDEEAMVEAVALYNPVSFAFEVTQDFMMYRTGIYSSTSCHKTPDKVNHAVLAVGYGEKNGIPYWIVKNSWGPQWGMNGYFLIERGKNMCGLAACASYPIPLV


Columns and labels:
[1] = target: T1, purified human cathepsin H; assay: Inhibition of cathepsin H, fluorogenic substrate assay; type: biochemical
[2] = target: purified bovine cathepsin B (Bos taurus, UniProt P07688); assay: Inhibition of cathepsin B, fluorogenic substrate assay; type: biochemical
Procedure, shortened: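 Pre-incubated 10 min at room temperature with increasing inhibitor concentrations, then Z-Leu-Arg-AMC added (0.25 mM final) at 30°C. Linear hydrolysis rate read for 20 min (ex 365/em 450 nm). Triplicates, mean ± SEM. IC50 from activity loss.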

Molecule | inhibition of cathepsin H (in words) [1] | inhibition of cathepsin B (in words) [2] | inhibition of cathepsin H (in words) ([1]; listed as sialostatin L2)
sialoL: salivary cystatin (cysteine protease inhibitor) from the tick Ixodes scapularis, recombinant from E. coli (protein) TGVFGGYSERANHQANPEFLNLAHYATSTWSAQQPGKTHFDTVAEVVKVETQVVAGTNYRLTLKVAESTCELTSTYNKDTCLPKADAAHRTCTTVVFENLQGDKSVSPFECEAA | no inhibition | no inhibition | 
sialoL2: salivary cystatin (cysteine protease inhibitor) from the tick Ixodes scapularis, recombinant from E. coli (protein) MELALRGGYRERSNQDDPEYLELAHYATSTWSAQQPGKTHFDTVVEVLKVETQTVAGTNYRLTLKVAESTCELTSTYNKDTCQANANAAQRTCTTVIYRNLQGEKSISSFECAAA |  | no inhibition | no detectable inhibition
